Rows were chosen to be rich in hits. Some 2.5% of all compounds tested hit in one or more screens of this group.
UCH37_inh: blocks the human deubiquitinase UCH37 | actives 0.33% (n = 330,000) | inhibition, % (concentration not given with the values) | purified proteasome/UCH37, Ub-AMC cleavage fluorescence;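 active = mean inhibition over replicate wells above about 20%, limit read from the data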;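 also: 0% = compound-free wells with enzyme and 100% = wells lacking proteasome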
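Material: Human UCH37 enzyme supplied as purified proteasome complex | Schedule: 30 min compound-proteasome preincubation then 25 min substrate reaction, room temperature | Detection: AMC fluorescence from Ub-AMC cleavage, excitation 355 nm, emission 460 nm | Benchmarks: Wells without proteasome as full block, compound-free enzyme plus substrate as uninhibited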
MEKK2_WT-MEK5: raises or lowers MEK5 binding to wildtype human MEKK2 PB1 domain; binding response (% of control), % at 10 µM; Q9Y2U5; bead flow cytometry, Alexa488-MEK5 binding to MEKK2 WT; actives lie on both sides; actives 1.1% (n = 290,000); AID 1531; in the data active = binding response below about 67% or above about 130%
Rce1_inh: inhibitors of yeast Ras-converting enzyme | yeast membranes, quenched prenylated peptide cleavage fluorescence | calls only | actives 0.27% (n = 290,000) | AID 2563;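 active = fall in fluorescence gain of 50% or more versus controls, with final raw signal at or below 3038400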;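 also: plate controls were neutral control wells for no effect and wells lacking membranes for full effect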
Target sequence (Q03530 whole entry, looked up): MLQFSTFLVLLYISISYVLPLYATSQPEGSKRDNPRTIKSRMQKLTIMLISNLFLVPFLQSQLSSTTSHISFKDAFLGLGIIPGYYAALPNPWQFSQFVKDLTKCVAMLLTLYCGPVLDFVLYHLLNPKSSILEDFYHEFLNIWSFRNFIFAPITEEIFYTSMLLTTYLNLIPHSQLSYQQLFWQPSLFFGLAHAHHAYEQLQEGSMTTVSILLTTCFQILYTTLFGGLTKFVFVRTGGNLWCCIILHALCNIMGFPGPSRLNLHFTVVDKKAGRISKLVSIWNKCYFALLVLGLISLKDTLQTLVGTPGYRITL
MEKK2_mut-MEK5: signal of MEK5 binding to mutant human MEKK2 PB1 domain | AID 1530 | bead flow cytometry, Alexa488-MEK5 binding to MEKK2 mutant | actives 0.35% (n = 290,000) | percent response, % at 10 µM; in the data active = percent response above about 24%, passing the limit was not always enough
MEKK3_PB1_HTS: MEKK3-MEK5 PB1 interaction, increase or decrease; bead-based flow cytometry, Alexa488-MEK5 binding to MEKK3; actives lie on both sides; 0 = blocked by unlabeled MEK5, 100 = vehicle; binding response (% of control), % at 10 µM; actives 1.4% (n = 290,000); AID 1529;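 active = binding response more than 3 SD above or below the average of its plate-row segment, actives on both sides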;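 also: Alexa488 bead fluorescence after subtracting the streptavidin-only scavenger bead signal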
T_cell_modulator: modulates CD8 T cell binding to vesicles | 2C CD8+ T cell-vesicle binding, flow cytometry; hits give low values | response (vesicle binding), % at 7 µM | actives 0.068% (n = 330,000);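 active = response, share of CD8 T cells binding vesicles, and their 90th percentile fluorescence all below set limits, cut at about 80% in these data, passing the limit was not always enough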;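 also: values below 100% mean blocked vesicle binding to the CD8+ T cells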
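System: murine 2C transgenic CD8+ T lymphocytes; also added: QL9-loaded Drosophila micro-vesicles; times: binding 1.5 h at 37 °C; measured by: flow cytometry, PE anti-B7-1 (FL2) versus Alexa647 anti-CD8 (FL8), PFA-fixed; control set: Peptide-free naked vesicles (low) and QL9 vesicles with 0.7% DMSO vehicle (high)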
UCH37_reconfirm: confirmation of human UCH37 deubiquitinating enzyme inhibitors. shares compounds with UCH37_inh. Proteasome-bound UCH37, Ub-AMC cleavage fluorescence. inhibition, % at 20 µM. actives 27% (n = 480). AID 624100;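 active = average inhibition over replicates above about 50%, so the earlier screening hit is confirmed, limit read from the data; inactive = the rest, counted as false positives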;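 also: based on cleavage rate fitted by regression over a 30 min kinetic read; 0% = proteasome plus Ub-AMC and 100% = Ub-AMC without proteasome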
Numbers without * were called inactive; i = inactive; · = no result given.

SMILES UCH37_inh MEKK2_WT-MEK5 Rce1_inh MEKK2_mut-MEK5 MEKK3_PB1_HTS T_cell_modulator UCH37_reconfirm
O=C1C(C2=C(O)c3ccccc3C2=O)=Nc2ccccc21 85* 97 i 2 99 784 103*
Cc1csc(N=Cc2ccc([N+](=O)[O-])cc2)n1 4 · · · · · ·
CC(=O)N1CCC2(CC1)CC(=NNC(=S)Nc1ccccc1C)c1cc(O)ccc1O2 -87 · · · · · ·
CC(=O)Oc1c(Br)cc(N(C(C)=O)S(=O)(=O)c2ccccc2)c2ccccc12 36* 103 i 2 106 138 9
O=S(=O)(NCc1ccc(F)cc1)c1ccccc1Br 35* · · · · 255 -11
O=C1C=C(Nc2ccccc2O)c2ccccc2C1=O 81* 102 i -1 101 540 85*
O=C(CCN1C(=O)/C(=C/c2cccs2)SC1=S)Nc1ccc(C(=O)O)c(O)c1 26* 97 i 1 100 601 18
CC(=O)N(N=C1Sc2ccccc2C1=O)c1ccccc1C 83* · · · · · 62*
CCOc1ccc(C=NNC(=O)c2ccc(CSc3nc4ccccc4[nH]3)cc2)cc1 -1 · · · · · ·
Nc1c(Cl)ncnc1NN=Cc1ccncc1 6 · · · · · ·
O=C(CSC(=S)N1CCCCC1)c1ccccc1 39* 102 i -8 101 188 12
